Laboratory results as given in ChEMBL document CHEMBL3124872, “Discovery and early development of TMC647055, a non-nucleoside inhibitor of the hepatitis C virus NS5B polymerase” (J Med Chem, 2014).
Active and inactive are the calls of the source. The rule behind the calls is not given here.

What was measured:
[1] = system: Hepatitis C virus; test: Antiviral activity against Hepatitis C virus genotype 2a infected in human HuH7 by transient replicon assay; type: functional, organism-based, Hepacivirus hominis; conditions: Huh-7
Summary of the method: (§1)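 Transient replicon assay using chimeric replicons whose NS5B region is derived from patient isolates of the stated genotype.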

[2] = system: Homo sapiens; test: Toxicity in HCV genotype 1-infected patient assessed as effect on food consumption at 500 to 1000 mg, po bid for 5 days followed by morning dose on day 6; type: organism-based; conditions: in vivo, 120 h
Summary of the method: (§2)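 HCV genotype 1-infected patients given oral b.i.d. doses of 500 or 1000 mg for 5 days plus a morning dose on day 6, in hydroxypropyl-β-cyclodextrin vehicle; adverse events with grading, laboratory parameters, vital signs, food consumption, appetite and ECG monitored.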

[3] = system: Hepatitis C virus; test: Antiviral activity against Hepatitis C virus genotype 1b infected in human HuH7 assessed as rebound of replicon RNA at 3.75 uM preincubated for 2 weeks followed by 3 week rebound phase by RT-PCR analysis; type: functional, organism-based; conditions: Hepacivirus hominis, Huh-7
Summary of the method: (§3)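 Clearance-and-rebound test in Huh7-Luc genotype 1b replicon cells. Cells were incubated with inhibitor (3.75 μM alone) for 14 days, then held for a 3-week rebound phase without inhibitor. Replicon RNA was followed for clearance and rebound.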

[4] = system: Hepatitis C virus; test: Antiviral activity against Hepatitis C virus harboring NS5B S96T mutant infected in human HuH7 by luciferase reporter gene assay; type: functional, organism-based; conditions: Hepacivirus hominis; Huh-7
[5] = system: Hepatitis C virus; test: Antiviral activity against Hepatitis C virus genotype 1b infected in human assessed as log10 reduction in HCV RNA level at 1000 mg, po bid for 5 days followed by morning dose on day 6 relative to control; type: functional, Hepacivirus hominis
Summary of the method: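 Oral b.i.d. dosing of HCV genotype 1-infected patients at 500 mg or 1000 mg for 5 days, plus a morning dose on day 6, in hydroxypropyl-β-cyclodextrin vehicle. Read-out was the median maximum decrease in plasma HCV RNA from baseline (log10), using patients with HCV RNA data available up to Day 6.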

[6] = system: Hepatitis C virus; test: Antiviral activity against Hepatitis C virus genotype 1b infected in human HuH7 assessed as clearance of replicon cells at 3.75 uM preincubated for 2 weeks followed by 3 week rebound phase by RT-PCR analysis; type: functional, organism-based; conditions: Hepacivirus hominis, Huh-7; summary of the method: as §3
[7] = system: Homo sapiens; test: Toxicity in human assessed as effect on vital signs at 300 to 1250 mg, po bid for 5 days followed by morning dose on day 6; type: organism-based; conditions: in vivo, 120 h
Summary of the method: (§4)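 Healthy volunteers given oral b.i.d. doses of 300, 1000 or 1250 mg for 5 days plus a morning dose on day 6, in hydroxypropyl-β-cyclodextrin vehicle; adverse events, laboratory parameters, vital signs, food consumption, appetite, ECG and plasma 4-β-hydroxycholesterol (CYP3A4 induction marker) monitored.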

[8] = system: Hepatitis C virus; test: Antiviral activity against Hepatitis C virus harboring NS5B M414T mutant infected in human HuH7 by luciferase reporter gene assay; type: functional, organism-based; conditions: Hepacivirus hominis; Huh-7
[9] = system: Hepatitis C virus; test: Antiviral activity against Hepatitis C virus genotype 1b harboring NS5B NNI-1 site P495L mutant infected in human HuH7 by luciferase reporter gene assay relative to wild-type HCV genotype 1b; type: functional, Hepacivirus hominis, Huh-7
[10] = Binding affinity to Hepatitis C virus Con 1b wild-type NS5B by surface plasmon resonance analysis; set-up: species or system Hepatitis C virus (isolate Con1)
Summary of the method: (§5)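 Surface plasmon resonance binding to NS5B polymerase of the stated genotype; association and dissociation rate constants measured, from which Kd and residence half-life were derived; median Kd reported.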

[11] = Cytotoxicity against human MRC5 cells after 3 days by resazurin-based fluorescence analysis; type: cell-based
[12] = system: Hepatitis C virus; test: Antiviral activity against Hepatitis C virus genotype 2b infected in human HuH7 by transient replicon assay; type: functional, organism-based, Hepacivirus hominis; conditions: Huh-7; summary of the method: as §1
[13] = system: Hepatitis C virus; test: Antiviral activity against Hepatitis C virus genotype 1b infected in human HuH7 cells after 72 hrs by luciferase reporter gene assay; type: functional, organism-based, Hepacivirus hominis; conditions: Huh-7, 72 h
[14] = system: Hepatitis C virus; test: Antiviral activity against Hepatitis C virus genotype 6a infected in human HuH7 by transient replicon assay; type: functional, organism-based, Hepacivirus hominis; conditions: Huh-7; summary of the method: as §1
[15] = system: Hepatitis C virus subtype 1b
[16] = system: Homo sapiens; test: Toxicity in HCV genotype 1-infected patient assessed as effect on ECG profile at 500 to 1000 mg, po bid for 5 days followed by morning dose on day 6; type: organism-based; conditions: in vivo, 120 h; summary of the method: as §2
[17] = system: Homo sapiens; test: Toxicity in human assessed as grade-3 adverse events at 300 to 1250 mg, po bid for 5 days followed by morning dose on day 6; type: organism-based; conditions: in vivo, 120 h
Summary of the method: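 Oral b.i.d. dosing for 5 days plus a single morning dose on day 6, in a hydroxypropyl-β-cyclodextrin vehicle. Healthy volunteers received 300, 1000 or 1250 mg; HCV genotype 1-infected patients received 500 or 1000 mg. Monitoring covered adverse events graded by severity, laboratory parameters, vital signs, food consumption, appetite and ECG.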

[18] = system: Hepatitis C virus; test: Antiviral activity against Hepatitis C virus genotype 1b infected in human HuH7 by transient replicon assay; type: functional, organism-based, Hepacivirus hominis; conditions: Huh-7; summary of the method: as §1
[19] = Selectivity ratio of EC50 for Hepatitis C virus genotype 2a to EC50 for wild-type Hepatitis C virus Con 1b; type: functional
Summary of the method: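 Transient replicon assay using chimeric replicons carrying NS5B from genotype 2a or 2b patient isolates. EC50 was compared with that against the genotype 1b replicon.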

[20] = system: Plasma; test: Fraction unbound in human plasma; type: ADME, cell-free
[21] = system: Homo sapiens; test: Toxicity in human assessed as effect on laboratory parameters at 300 to 1250 mg, po bid for 5 days followed by morning dose on day 6; type: organism-based; conditions: in vivo, 120 h; summary of the method: as §4
[22] = Drug uptake in Sprague-Dawley rat liver at 10 mg/kg, po after 7 hrs; type: ADME, organism-based; set-up: dose 10 mg/kg, route oral; conditions: read-out: Drug uptake
[23] = system: Homo sapiens; test: Toxicity in human assessed as effect on ECG profile at 300 to 1250 mg, po bid for 5 days followed by morning dose on day 6; type: organism-based; conditions: in vivo, 120 h; summary of the method: as §4
[24] = system: Rattus norvegicus; test: Toxicity in rat assessed as decrease in body weight at 1000 mg/kg/day after 5 days; type: organism-based; conditions: in vivo, 120 h
[25] = system: Homo sapiens; test: Toxicity in HCV genotype 1-infected patient assessed as effect on vital signs at 500 to 1000 mg, po bid for 5 days followed by morning dose on day 6; type: organism-based; conditions: in vivo, 120 h; summary of the method: as §2
[26] = Binding affinity to Hepatitis C virus genotype 4a NS5B by surface plasmon resonance analysis; set-up: species or system Hepatitis C virus subtype 4a; summary of the method: as §5
[27] = system: Hepatitis C virus; test: Antiviral activity against Hepatitis C virus harboring […] L31V mutant infected in human HuH7 by luciferase reporter gene assay; type: functional, organism-based; conditions: Hepacivirus hominis; Huh-7
[28] = Cytotoxicity against HEK293T cells after 3 days by resazurin-based fluorescence analysis; type: cell-based, HEK-293T; conditions: human
[29] = Binding affinity to Hepatitis C virus genotype 2b NS5B by surface plasmon resonance analysis; set-up: species or system Hepatitis C virus subtype 2b; summary of the method: as §5
[30] = system: Hepatitis C virus; test: Antiviral activity against Hepatitis C virus genotype 3a infected in human HuH7 by transient replicon assay; type: functional, organism-based, Hepacivirus hominis; conditions: Huh-7; summary of the method: as §1
[31] = system: Homo sapiens; test: Toxicity in human assessed as effect on food consumption at 300 to 1250 mg, po bid for 5 days followed by morning dose on day 6; type: organism-based; conditions: in vivo, 120 h; summary of the method: as §4
[32] = system: Hepatitis C virus; test: Antiviral activity against Hepatitis C virus harboring NS5B M423T mutant infected in human HuH7 by luciferase reporter gene assay; type: functional, organism-based; conditions: Hepacivirus hominis; Huh-7
[33] = Cytotoxicity against African green monkey Vero E6 cells after 3 days by resazurin-based fluorescence analysis; type: cell-based; conditions: chlorocebus sabaeus
[34] = system: Hepatitis C virus; test: Antiviral activity against Hepatitis C virus genotype 1b infected in human HuH7 cells after 72 hrs by luciferase reporter gene assay in presence of 40% human plasma relative to control; type: functional, Hepacivirus hominis, Huh-7
[35] = system: Homo sapiens; test: Toxicity in HCV genotype 1-infected patient assessed as gastrointestinal side-effects at 500 to 1000 mg, po bid for 5 days followed by morning dose on day 6; type: organism-based; conditions: in vivo, 120 h; summary of the method: as §2

With `COc1ccc2c(c1)C=C1Cn3c-2c(C2CCCCC2)c2ccc(cc23)C(=O)NS(=O)(=O)N(C)CCOCCN(C)C1=O` [TMC-647055] the EC50 [1] was 12500 nM, the Activity [2] was “Non-toxic” and the Activity [3] was “inactive”. The Activity [4] was “Active”, the FC [5] was 3.4 and the Activity [6] was “inactive”. The Activity [7] was “Non-toxic”, the Activity [8] was “Active” and the “fold change (FC)” value [9] was 371. For the same molecule, the Kd [10] was 4.1 nM, the CC50 at 72 h [11] was > 50000 nM and the EC50 [12] was > 28000 nM. It also gave an EC50 [13] of 77 nM, an EC50 [14] of 113 nM and a T1/2 [15] of 2.17 h. For the same molecule, the Activity [16] was “Non-toxic”, the Activity [17] was “Non-toxic” and the EC50 [18] was 27 nM. For the same molecule, the “Ratio EC50” value [19] was >200, the Fu [20] was 0.3% and the Activity [21] was “Non-toxic”. The concentration at 7 h [22] was 7800 ng/g, the Activity [23] was “Non-toxic” and the Activity [24] was “Toxic”. For the same molecule, the Activity [25] was “Non-toxic”, the Kd [26] was 2 nM and the Activity [27] was “Active”. For the same molecule, the CC50 at 72 h [28] was > 50000 nM, the Kd [29] was 880 nM and the EC50 [30] was 88 nM. The Activity [31] was “Non-toxic”, the Activity [32] was “Active” and the CC50 at 72 h [33] was > 50000 nM. The “fold change (FC)” value [34] was 9 and the Activity [35] was “Toxic”.
